Assay results gathered from unrelated publications.
Protocols differ between the studies behind these lines.
Target: Serine/threonine-protein kinase PRP4 homolog (PRPF4B, Homo sapiens, UniProt Q13523)

Compound | effect on | method | concentration | remaining binding
C[C@@H]1CN(c2cc(-c3nn(C)c4ccc(OC5(C)CC5)cc34)ncn2)C[C@H](C)O1 | cell-free assay | competition with immobilised ligand | 1 µM | 100%
Cc1nn(C)cc1-c1nc2c(N3CCN(Cc4ccc(Cl)cc4)CC3)c(Cl)cnc2[nH]1 | binding | competition with immobilised ligand | 1 µM | 100%
CS(=O)(=O)N1CCCC(NC(=O)[C@H](CCC2CCCCC2)NC(=O)c2ccc(CNc3ncnc4c3nnn4-c3ccccc3)cc2)C1 (stereo partly shown) | cell-free assay | competition with immobilised ligand | 0.1 µM | 60%
COc1cnc(Nc2cccc(S(N)(=O)=O)c2)nc1N1CCN(c2ccccc2)CC1 | binding | competition with immobilised ligand | 1 µM | 90%
O=C(NCCCN1CCOCC1)c1ccc(Nc2ncc(Cl)c(-c3ccc(Cl)s3)n2)cc1 | binding | competition with immobilised ligand | 1 µM | 22%
CN1CCN(c2cnc3c(C4CCN(C(=O)c5ccc(OC(F)(F)F)cc5N)CC4)ncnc3c2)CC1 | cell-free assay | competition with immobilised ligand | 1 µM | 100%
CC1CCCN1c1nccc(-c2cnn3ncccc23)n1 (stereo not shown) | binding |  | 1 µM | 100%
C=CC(=O)N1CCC(C(=O)NCC(=O)N2CCN(c3nc(-c4cnc(N)nc4C(F)F)nc(N4CCOCC4)n3)CC2)CC1 | binding | competition with immobilised ligand | 1 µM | 100%
CN(CCCC(F)(F)F)c1nccc(-c2cnn3ncccc23)n1 | binding |  | 1 µM | 100%
O=C(c1ccc(Nc2nccc(-c3cc4ccccc4s3)n2)cc1)N1CCC(N2CCCC2)CC1 | binding | competition with immobilised ligand | 1 µM | 6.3%
FC(F)(F)Oc1cccc(-c2cnc3ccc(-c4ccncc4)nn23)c1 | cell-free assay | competition with immobilised ligand | 5 µM | 71%
FC(F)(F)c1ccc2c(c1)nc(-c1cccnc1)n2C1CC1 | cell-free assay | competition with immobilised ligand | 1 µM | 98%
c1cnn2ncc(-c3ccnc(N4CCC45COC5)n3)c2c1 | binding |  | 1 µM | 84%
O=C(Nc1c[nH]nc1C(=O)NC1CCNCC1)c1cc(F)cc(F)c1 | binding | competition with immobilised ligand | 1 µM | 82%
N[C@@H]1CCN(c2nccc(-c3cnn4ncccc34)n2)C1 | binding |  | 1 µM | 100%
CC(C)(O)c1cncc(-c2nc3ccc(F)cc3n2C2CC2)c1 | cell-free assay | competition with immobilised ligand | 1 µM | 58%
C[C@H]1CCN(c2nccc(-c3cnn4ncccc34)n2)C1 | binding |  | 1 µM | 53%
c1cncc(-c2cccc(Nc3nccc(NC4CCCCC4)n3)c2)c1 | binding | competition with immobilised ligand | 10 µM | 100%
Cc1noc([C@H]2C[C@@H](c3ccc(C(F)(F)F)cc3)CN(C(=O)N3CCS(=O)(=O)C3)C2)n1 | cell-free assay | competition with immobilised ligand | 1 µM | 72%
CN(c1nccc(-c2cnn3ncccc23)n1)C1CC1 | binding |  | 1 µM | 100%
O=c1nc(-c2ccccn2)sc2ccccc12 | binding | competition with immobilised ligand | 1 µM | 71%
O=C(c1ccc(Nc2ncc(Cl)c(-c3cc4ccccc4s3)n2)cc1)N1CCC(N2CCCC2)CC1 | binding | competition with immobilised ligand | 1 µM | 3.7%
